The values that follow come from ChEMBL document CHEMBL1139414, “Conformationally constrained analogues of diacylglycerol. 29. Cells sort diacylglycerol-lactone chemical zip codes to produce diverse and selective biological activities” (J Med Chem, 2008).

A word on the Ki: it is the equilibrium dissociation constant of an inhibitor or competing ligand from its target.

In the first assay the target is Protein kinase C alpha type (Mus musculus, UniProt P20444). The experiment in a line: Displacement of [3H]PDBu form mouse PKCalpha by scintillation counting. The method in brief:
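Partially purified mouse PKCα; competition with [³H]PDBU. ID50 obtained by fitting a sigmoidal competition curve and converted to Ki = ID50/(1+L/Kd). Pure compounds tested at 6–7 concentrations; crude library compounds at a single 1 μM concentration. Triplicates per concentration, at least three experiments; mean ± SEM.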
`CN(C)c1cccc(C(=O)OCC2(CO)C/C(=C\c3ccccc3[N+](=O)[O-])C(=O)O2)c1` (racemic) displayed a Ki of 116 nM.
`CN(C)c1ccc(/C=C2\CC(CO)(COC(=O)c3ccc(N(C)C)cc3)OC2=O)cc1` (racemic; form 1): the Ki was 102 nM.
As for `CN(C)c1ccccc1C(=O)OCC1(CO)C/C(=C\c2ccc([N+](=O)[O-])cc2)C(=O)O1` (racemic), the affinity corresponds to a Ki of 38.5 nM.
Still for that read-out and setting: to `O=C1OC(CO)(COC(=O)c2ccc([N+](=O)[O-])cc2)C/C1=C\c1ccc([N+](=O)[O-])cc1` (racemic; form 2) belongs 127 nM; to `CN(C)c1ccccc1C(=O)OCC1(CO)C/C(=C\c2cccc([N+](=O)[O-])c2)C(=O)O1` (racemic), 44 nM; to `CN(C)c1cccc(C(=O)OCC2(CO)C/C(=C\c3ccc([N+](=O)[O-])cc3)C(=O)O2)c1` (racemic), 31.8 nM.
On the same count and under the same terms, to `CN(C)c1ccc(C(=O)OCC2(CO)C/C(=C\c3ccccc3[N+](=O)[O-])C(=O)O2)cc1` (racemic) belongs 54.5 nM.
The molecule `CN(C)c1ccc(C(=O)OCC2(CO)C/C(=C\c3ccc([N+](=O)[O-])cc3)C(=O)O2)cc1` (racemic; form 1) had a Ki of 127 nM.
As to `O=C1OC(CO)(COC(=O)c2ccc([N+](=O)[O-])cc2)C/C1=C/c1ccc(C(F)(F)F)cc1` (racemic), the Ki was 164 nM. The Ki values of the last two molecules are within 1.5-fold of each other.
Regarding `CC(C)(C)C(=O)OCC1(CO)C/C(=C/c2ccc(F)c(Br)c2)C(=O)O1` (racemic), the affinity, expressed as Ki, was 19.3 nM. Compared with the last molecule, the Ki is about 8.5-fold lower.
The molecule `CC(C)(C)CC(=O)OCC1(CO)C/C(=C/c2cc(C(F)(F)F)cc(C(F)(F)F)c2)C(=O)O1` (racemic) yielded a Ki of 51.1 nM.
For `O=C1OC(CO)(COC(=O)c2ccc([N+](=O)[O-])cc2)C/C1=C\c1ccc([N+](=O)[O-])cc1` (racemic; form 1), the Ki amounted to 660 nM.
For `Cc1cc(C)c(C(=O)OCC2(CO)C/C(=C/C3CCCCC3)C(=O)O2)c(C)c1` (racemic), the Ki was 69.4 nM.
Still for that read-out and setting: for `CCCCC(CC)C(=O)OCC1(CO)C/C(=C\c2ccc(Cl)cc2)C(=O)O1` (racemic; form 2) the value was 2.9 nM; for `CCCC(CCC)C(=O)OCC1(CO)C/C(=C\c2ccc(F)c(Br)c2)C(=O)O1` (racemic; form 2), 2.66 nM; for `CC(CC(=O)OCC1(CO)C/C(=C/c2ccc(OC(F)(F)F)cc2)C(=O)O1)CC(C)(C)C` (racemic), 20.4 nM.
As for `COc1ccc(/C=C2\CC(CO)(COC(=O)c3c(C(C)C)cc(C(C)C)cc3C(C)C)OC2=O)cc1` (racemic; form 1), the Ki is 8 nM.
For `CC(C)(C)C(=O)OCC1(CO)C/C(=C/c2ccccc2C(F)(F)F)C(=O)O1` (racemic), the affinity corresponds to a Ki of 54.5 nM.
Molecule `CC(CC(=O)OCC1(CO)C/C(=C/c2ccccc2C(F)(F)F)C(=O)O1)CC(C)(C)C` (racemic) yielded a Ki of 33.3 nM.
As to `CC(C)C(=O)OCC1(CO)C/C(=C/c2ccc(F)cc2)C(=O)O1` (racemic), the Ki is 273 nM. Compared with the last molecule, the Ki is about 8.2-fold higher.
`COc1ccc(/C=C2/CC(CO)(COC(=O)c3ccc(C(F)(F)F)cc3)OC2=O)cc1` (racemic) had a Ki of 149 nM. Compared with the last molecule, the Ki is about 1.8-fold lower.
`CCCCC(CC)C(=O)OCC1(CO)C/C(=C\c2ccc(N(C)C)cc2)C(=O)O1` (racemic; form 2) yielded a Ki of 96 nM.
In turn, `Cc1ccccc1C(=O)OCC1(CO)C/C(=C/c2ccc([N+](=O)[O-])cc2)C(=O)O1` (racemic) gave a Ki of 171 nM.
Still for that read-out and setting: for `O=C1OC(CO)(COC(=O)C(c2ccccc2)c2ccccc2)C/C1=C/c1ccc(F)c(Br)c1` (racemic) the value was 37.9 nM; for `CCCCC(CC)C(=O)OCC1(CO)C/C(=C/c2ccc(F)c(Cl)c2)C(=O)O1` (racemic), 11 nM; for `CCCCCCC(=O)OCC1(CO)C/C(=C/c2ccc(C(F)(F)F)cc2)C(=O)O1` (racemic), 35.4 nM.
For `Cc1ccccc1C(=O)OCC1(CO)C/C(=C/C2CCCCC2)C(=O)O1` (racemic), the Ki came out at 110 nM.
With `CCCCC(CC)C(=O)OCC1(CO)C/C(=C/c2ccc(OC)cc2)C(=O)O1` (racemic), the Ki turned out to be 53.9 nM.
`CCCCCCC(=O)OCC1(CO)C/C(=C/C(CC)CCCC)C(=O)O1` (racemic) came in with a Ki of 74.5 nM.
On to `CC(CC(=O)OCC1(CO)C/C(=C/c2cccc(C(F)(F)F)c2)C(=O)O1)CC(C)(C)C` (racemic; form 1), for which the Ki amounted to 13.3 nM.
The molecule `CCCC(CCC)C(=O)OCC1(CO)C/C(=C\c2ccc(F)c(Cl)c2)C(=O)O1` (racemic; form 2) displayed a Ki of 9.3 nM.
`CC(CC(=O)OCC1(CO)C/C(=C/c2cc(C(F)(F)F)cc(C(F)(F)F)c2)C(=O)O1)CC(C)(C)C` (racemic): the Ki was found to be 30.1 nM.
In the case of `COc1ccc(C(=O)OCC2(CO)C/C(=C\c3ccc([N+](=O)[O-])cc3)C(=O)O2)cc1` (racemic; form 2), the Ki came to 103 nM.
In turn, `COc1ccc(/C=C2/CC(CO)(COC(=O)c3ccc([N+](=O)[O-])cc3)OC2=O)cc1` (racemic) yielded a Ki of 552 nM.
The same measure, in the same setting: for `COc1ccc(/C=C2\CC(CO)(COC(=O)c3ccc(N(C)C)cc3)OC2=O)cc1` (racemic; form 2) the value was 359 nM; for `CCCC(CCC)C(=O)OCC1(CO)C/C(=C/c2cc(C(F)(F)F)cc(C(F)(F)F)c2)C(=O)O1` (racemic), 27.3 nM; for `CN(C)c1ccc(C(=O)OCC2(CO)C/C(=C/c3ccccc3)C(=O)O2)cc1` (racemic), 251 nM.
The molecule `CC(C)(C)CC(=O)OCC1(CO)C/C(=C/c2ccc(C(F)(F)F)cc2)C(=O)O1` (racemic) came in with a Ki of 24.7 nM.
On to `Cc1cc(C)c(C(=O)OCC2(CO)C/C(=C/c3ccc(N(C)C)cc3)C(=O)O2)c(C)c1` (racemic), for which affinity was put at a Ki of 517 nM.
Same read-out and setting: to `CC(C)(C)C(=O)OCC1(CO)C/C(=C\c2ccc(F)c(Cl)c2)C(=O)O1` (racemic; form 1) belongs 10.9 nM; to `O=C1OC(CO)(COC(=O)C2CCCCC2)C/C1=C/C1CCCCC1` (racemic), 89.4 nM.
In turn, `CC(CC(=O)OCC1(CO)C/C(=C/c2ccc(Cl)cc2)C(=O)O1)CC(C)(C)C` (racemic) showed a Ki of 16.8 nM.
Still for that read-out and setting: for `O=C1OC(CO)(COC(=O)c2ccc([N+](=O)[O-])cc2)C/C1=C/c1ccccc1` (racemic) the value was 438 nM; for `CCCCC(/C=C1/CC(CO)(COC(=O)c2ccc([N+](=O)[O-])cc2)OC1=O)CC` (racemic; form 2), 334 nM; for `CC(C)(C)C(=O)OCC1(CO)C/C(=C/c2ccc(F)cc2)C(=O)O1` (racemic), 88.4 nM.
Molecule `CC(C)c1cc(C(C)C)c(C(=O)OCC2(CO)C/C(=C/c3ccc(C(F)(F)F)cc3)C(=O)O2)c(C(C)C)c1` (racemic) had a Ki of 70 nM.
On to `CCCCCCC(=O)OCC1(CO)C/C(=C/c2ccccc2)C(=O)O1` (racemic), for which the affinity corresponds to a Ki of 89.6 nM. The Ki values of the last two molecules are within 1.5-fold of each other.
`COc1ccc(/C=C2\CC(CO)(COC(=O)c3c(C)cc(C)cc3C)OC2=O)cc1` (racemic; form 2) registered a Ki of 119 nM. The Ki values of the last two molecules are within 1.5-fold of each other.
In turn, `CCCCCCC(=O)OCC1(CO)C/C(=C/c2ccc(N(C)C)cc2)C(=O)O1` (racemic) gave an inhibition constant Ki of 357 nM.
Still for that read-out and setting: to `CC(C)C(=O)OCC1(CO)C/C(=C/c2ccc(Cl)cc2)C(=O)O1` (racemic) belongs 88.2 nM.

The target of the next assay is T1, Ras guanyl-releasing protein 3 (Homo sapiens, UniProt Q8IV61).
T1 sequence (Q8IV61 whole entry): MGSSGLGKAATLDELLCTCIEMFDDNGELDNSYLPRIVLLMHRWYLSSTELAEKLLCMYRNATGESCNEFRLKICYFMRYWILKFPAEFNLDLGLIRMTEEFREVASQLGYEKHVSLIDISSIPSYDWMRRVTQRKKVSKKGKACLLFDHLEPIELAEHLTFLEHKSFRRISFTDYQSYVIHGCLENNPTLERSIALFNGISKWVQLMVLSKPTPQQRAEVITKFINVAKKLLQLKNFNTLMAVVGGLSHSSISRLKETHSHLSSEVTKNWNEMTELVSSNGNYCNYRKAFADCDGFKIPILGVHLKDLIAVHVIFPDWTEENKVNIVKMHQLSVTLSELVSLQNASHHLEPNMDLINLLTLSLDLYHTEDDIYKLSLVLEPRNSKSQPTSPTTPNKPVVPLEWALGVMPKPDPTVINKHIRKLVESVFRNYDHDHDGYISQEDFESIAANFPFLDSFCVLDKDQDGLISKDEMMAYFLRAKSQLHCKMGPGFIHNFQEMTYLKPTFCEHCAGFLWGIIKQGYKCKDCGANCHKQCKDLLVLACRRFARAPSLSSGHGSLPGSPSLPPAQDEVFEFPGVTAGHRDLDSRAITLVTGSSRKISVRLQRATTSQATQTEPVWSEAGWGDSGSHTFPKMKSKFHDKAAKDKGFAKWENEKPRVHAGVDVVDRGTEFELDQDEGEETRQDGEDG
The experiment in a line: Binding affinity to RasGRP3.
`CN(C)c1cccc(C(=O)OCC2(CO)C/C(=C\c3ccccc3[N+](=O)[O-])C(=O)O2)c1` (racemic) returned a Ki of 16.4 nM. That is a double-digit nanomolar value.
For the molecule `CN(C)c1ccc(/C=C2\CC(CO)(COC(=O)c3ccc(N(C)C)cc3)OC2=O)cc1` (racemic; form 1), the affinity corresponds to a Ki of 4.68 nM.
Still for that read-out and setting: to `CN(C)c1ccccc1C(=O)OCC1(CO)C/C(=C\c2ccc([N+](=O)[O-])cc2)C(=O)O1` (racemic) belongs 1.8 nM.
The molecule `O=C1OC(CO)(COC(=O)c2ccc([N+](=O)[O-])cc2)C/C1=C\c1ccc([N+](=O)[O-])cc1` (racemic; form 2) registered a Ki of 2.22 nM. This Ki and that of the molecule before are within 1.5-fold of each other.
In turn, `CN(C)c1ccccc1C(=O)OCC1(CO)C/C(=C\c2cccc([N+](=O)[O-])c2)C(=O)O1` (racemic) showed a Ki of 3.9 nM. This Ki lies about 1.8-fold higher than the previous one.
Molecule `CN(C)c1cccc(C(=O)OCC2(CO)C/C(=C\c3ccc([N+](=O)[O-])cc3)C(=O)O2)c1` (racemic) showed a Ki of 2.3 nM. This Ki is about 1.7-fold lower than that of the molecule before.
With `CN(C)c1ccc(C(=O)OCC2(CO)C/C(=C\c3ccccc3[N+](=O)[O-])C(=O)O2)cc1` (racemic), the Ki was 14.4 nM.
Same read-out and setting: for `CN(C)c1ccc(C(=O)OCC2(CO)C/C(=C\c3ccc([N+](=O)[O-])cc3)C(=O)O2)cc1` (racemic; form 1) the value was 3.8 nM.
